eIF4H FP inh – inhibitors of RNA binding by human eIF4H | hit rate 0.94% among 290,000 | AID 2012 | Q15056 | inhibition, % at 35 µM | eIF4H fluorescence polarization binding assay;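 further: calls also rest on retests at 20 µM and on dose response follow-up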
ZTA counter – ZTA (EBV) inhibition in EBNA-1 counter-screen. P03206. ZTA-DNA binding, fluorescence polarization. inhibition, % at 11 µM. hit rate 0.15% among 320,000. AID 2234; in the data active means inhibition above about 33%
Target sequence (P03206 whole entry, looked up): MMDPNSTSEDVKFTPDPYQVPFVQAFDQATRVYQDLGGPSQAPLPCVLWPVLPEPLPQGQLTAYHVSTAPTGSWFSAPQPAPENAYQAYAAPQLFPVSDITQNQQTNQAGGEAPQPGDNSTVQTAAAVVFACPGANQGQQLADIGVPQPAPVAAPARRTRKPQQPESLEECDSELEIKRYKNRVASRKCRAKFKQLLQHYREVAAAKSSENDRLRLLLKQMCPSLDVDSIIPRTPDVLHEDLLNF
HCV NS3 hel inh – HCV NS3 helicase inhibition | AID 1800 | inhibition, % at 10.9 µM | hit rate 0.56% among 290,000 | NS3 helicase DNA unwinding, Cy5 molecular beacon fluorescence;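 active means inhibition above the mean of all tested compounds plus 3 SD, set per campaign, cut at about 35% in these data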
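Compound dosing – single dose, 10.9 µM nominal final, DMSO 0.8% final · System – NS3 helicase fragment of HCV · Buffer or medium – MOPS pH 6.5, MgCl2, DTT, Tween20, BSA · Signal – Cy5 beacon fluorescence read at start and 1 h · Also added – annealed dual-labelled DNA beacon duplex, ATP-started · Schedule – 1 h at 25 °C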
EBNA-1 inhibitor – blocks EBNA-1 binding to DNA | EBNA-1 DNA binding, fluorescence polarization | inhibition, % at 14.8 µM | hit rate 0.34% among 300,000 | AID 1950; in the data active means inhibition above about 28%
PABP polyA inh – PABP-poly(A) binding inhibition | hit rate 1% among 290,000 | P11940 | AID 2014 | inhibition, % at 35 µM | PABP-poly(A) RNA binding, fluorescence polarization;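 further: calls also rest on retests at 20 µM and on dose response follow-up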
MLLE-PAM2 inh – inhibitors of microRNA-mediated deadenylation, human PABP1 MLLE binding; P11940; GST-MLLE / FITC-PAM2 fluorescence polarization; inhibition, % at 20 µM; hit rate 0.36% among 360,000; AID 588489; in the data active means inhibition above about 35%, passing the limit was not always enough
Of the large screens only hits and unclear results are named; the others gave an inactive call; ! = not confirmed by another sample. Compounds with a hit are over-represented: about 2.1% of the library has one in this group of screens. Unless noted, how the calls were made is not given here.

CCC(C)n1c(O)c(C=Nc2cccc(C(F)(F)F)c2)c(=O)[nH]c1=S (stereo not given)	eIF4H FP inh 60, PABP polyA inh active
CCCCSP1(=S)NCCCN1	none
O=C(O)Cn1cc(/C=C2\C(=O)NC(=O)N(c3ccc(Cl)cc3)C2=O)c2ccccc21	eIF4H FP inh inconclusive, PABP polyA inh inconclusive
CNc1cc(Cl)c2nonc2c1[N+](=O)[O-]	MLLE-PAM2 inh 40 (no result: ZTA counter, EBNA-1 inhibitor)
O=C1CCCN1C(=O)c1cncc(Br)c1	none
CC(C)c1ccc(N2C(=O)NC(=O)/C(=C/c3cnc(-c4ccccc4)nc3)C2=O)cc1	PABP polyA inh active
CN(C)CCCN=Cc1c(O)n(CCc2ccccc2)c(=O)[nH]c1=O	eIF4H FP inh 96
Cc1ccc(/C=C2\C(=O)NC(=O)N(CCc3ccc(F)cc3)C2=O)o1	eIF4H FP inh inconclusive, PABP polyA inh active
CC(C)N1C(=O)CC2(CC[N+](C)(CCOC(=O)C(O)(c3ccccc3)c3ccccc3)CC2)C1=O (stereo not given)	eIF4H FP inh 1.2, PABP polyA inh 61
O=c1[nH]c(=S)n(C2CC2)c(O)c1C=Nc1ccc2c(c1)OCO2	eIF4H FP inh 68
N=Cc1c(O)n(-c2ccc(C34CC5CC(CC(C5)C3)C4)cc2)c(=O)[nH]c1=O	EBNA-1 inhibitor 29
COc1ccc(-c2nc3ccccc3c(=O)n2-c2ccc(OC)cc2)cc1	none
O=C(O)Cn1cc(C=C2C(=O)NC(=O)NC2=O)c2ccccc21	eIF4H FP inh inconclusive, PABP polyA inh 65
Nc1cncc(C(=O)O)c1	eIF4H FP inh 53!
CN1C(=O)C2C[C@@]3(Br)c4ccccc4N(OOSc4ccccc4)[C@H]3N2C(=O)[C@@H]1Cc1ccccc1 (stereo not given in full)	none (no result: eIF4H FP inh, HCV NS3 hel inh, PABP polyA inh)
CCn1nc(-c2ccccc2)nc2c(=O)n(C)c(=O)nc1-2	eIF4H FP inh inconclusive, ZTA counter 74
CCCCCCC(C)(C)c1ccc([C@@H]2C[C@H](O)CC[C@H]2CCCO)c(O)c1	none (no result: eIF4H FP inh, HCV NS3 hel inh, PABP polyA inh)
O=c1c2ccccc2nc(/C=C/c2ccccn2)n1-c1ccccc1	ZTA counter 151, EBNA-1 inhibitor 118
Cc1cccc(-n2c(C)nc3ccccc3c2=O)c1C	PABP polyA inh 75
CCCCCCC(=O)N/N=C/c1c(O)n(CCCC)c(=S)[nH]c1=O	none
C[C@H](NC(=O)N1C[C@H]2C[C@@H](C1)c1cccc(=O)n1C2)C(=O)Nc1ccc(F)c(F)c1	none
COCCCn1c(N)c(C(=O)OCCOC)c2nc3ccccc3nc21	none
COc1cc2[nH]c(C(=O)N3CCC4(CC3)OCCO4)cc2c(OC)c1OC	none
CN(C)C(=O)Oc1c(Cl)cc(Cl)c2cccnc12	none
Nc1c(C(=O)NCc2ccco2)c2nc3ccccc3nc2n1CCN1CCCCC1	eIF4H FP inh 72, PABP polyA inh 104
CN1CC=C2C(C#N)=C(N)C(C#N)(C#N)C(c3ccncc3)C2C1 (stereo not given)	eIF4H FP inh 122, PABP polyA inh 116
COc1cc(N2CCOCC2)ccc1C=C1C(=O)NC(=O)NC1=O	eIF4H FP inh 69, PABP polyA inh 4.4
Cc1cc(/C=C2\C(=O)NC(=O)N(c3ccc(F)cc3)C2=O)c(C)n1-c1ccc(C(=O)O)cc1	PABP polyA inh 51
CCN(CC)CCOC(=O)C(O)(c1ccccc1)c1ccccc1	none
CC[C@@H](CO)NC(=O)[C@@H]1C=C2c3cccc4c3c(cn4C)C[C@H]2N(C)C1	eIF4H FP inh inconclusive, PABP polyA inh inconclusive, MLLE-PAM2 inh 75!
C=CCn1c(O)c(C(C)=NCCc2c[nH]c3ccccc23)c(=O)[nH]c1=O	none
O=C1NC(=S)N(c2ccc(F)cc2)C(=O)/C1=C/c1ccco1	EBNA-1 inhibitor 78 (no result: MLLE-PAM2 inh)
Cc1ccc(N2C(=O)CC(=O)NC2=O)cc1	eIF4H FP inh inconclusive, PABP polyA inh inconclusive
C=CCn1c(O)c(C(C)=NCCCN(C)C)c(=O)[nH]c1=O	none
O=S(=O)(c1ccc(Cl)cc1)N1Cc2ccccc2-n2nncc2C1	none (no result: eIF4H FP inh, ZTA counter, HCV NS3 hel inh, EBNA-1 inhibitor, PABP polyA inh)
Cc1ccc(S(=O)(=O)N(C)CCCC(=O)N2CCN(c3ccccn3)CC2)cc1	none
COc1cc2c(cc1OC)-c1c(OC)c(OC)cc3c1[C@H](C2)N(C)CC3	none
CC(Cc1ccccc1)[n+]1cc(/N=C(\[O-])N(C)C)on1 (stereo not given)	none
CC1CCCCN1Cc1c[nH]c2ccccc12 (stereo not given)	none
COc1cc(/C=C2\C(=O)NC(=O)N(c3ccccc3)C2=O)c([N+](=O)[O-])cc1OC	MLLE-PAM2 inh 49 (no result: ZTA counter, EBNA-1 inhibitor)
COc1ccc(N2C(=O)CC(=O)NC2=O)cc1	eIF4H FP inh inconclusive, PABP polyA inh 48
CN(C)c1ccc(/C=C2\C(=O)NC(=O)N(Cc3ccc(F)cc3)C2=O)cc1	eIF4H FP inh inconclusive, PABP polyA inh 46
COc1cc2c(cc1O)CC1c3c(cc(O)c(OC)c3-2)CCN1C (stereo not given)	eIF4H FP inh 81!, PABP polyA inh 20!
O=S(=O)(c1ccccc1)N1CCN2CCCC2C1 (stereo not given)	eIF4H FP inh 96, PABP polyA inh 82
O=C1NC(=S)N(c2ccc(Cl)cc2)C(=O)/C1=C/N1CCN(C(=O)c2ccco2)CC1	PABP polyA inh 49
CN1C(=O)/C(=C/c2ccc(Cl)s2)C(=O)NC1=S	none
COC(=O)C1=C(c2ccc(F)cc2OCc2ccccc2)C[C@@H]2CC[C@H]1N2C(=O)NCc1ccc([N+](=O)[O-])cc1	none (no result: eIF4H FP inh, HCV NS3 hel inh, EBNA-1 inhibitor, PABP polyA inh)
Cc1cc(N2CCCC2)ccc1C=C(C#N)C#N	eIF4H FP inh inconclusive
CC(=O)Nc1ccc(S(=O)(=O)N2Cc3ccccc3-n3nncc3C2)cc1	none (no result: eIF4H FP inh, ZTA counter, HCV NS3 hel inh, EBNA-1 inhibitor, PABP polyA inh)
Cc1ccc2cc(C=C(C#N)C#N)c(Cl)nc2c1	eIF4H FP inh inconclusive, MLLE-PAM2 inh 53
Cc1ccc(-n2c(/C=C/c3ccccn3)nc3ccccc3c2=O)cc1	none (no result: ZTA counter, EBNA-1 inhibitor)
O=C(NCC1=C(c2ccc3ccccc3c2)C[C@@H]2CC[C@H]1N2Cc1ccco1)c1cccnc1	none (no result: eIF4H FP inh, ZTA counter, HCV NS3 hel inh, EBNA-1 inhibitor, PABP polyA inh)
Cc1cccc(N2C(=O)CC(=O)NC2=O)c1	eIF4H FP inh 69
Cn1c(O)c(C(=O)c2ccccc2)c(=O)n(C)c1=O	eIF4H FP inh 56, PABP polyA inh 54
Cc1cccc(N2C(=O)NC(=O)/C(=C/c3ccc([N+](=O)[O-])o3)C2=O)c1	eIF4H FP inh 80, ZTA counter 37, PABP polyA inh 122 (no result: MLLE-PAM2 inh)
CCCCn1c(O)c(C(CC)=Nc2ccc(C(=O)O)cc2)c(=O)[nH]c1=O	eIF4H FP inh 62
O=C1NC(=S)N(c2ccc(F)cc2)C(=O)/C1=C\c1ccoc1	eIF4H FP inh inconclusive (no result: ZTA counter, EBNA-1 inhibitor)
CC(C)n1c(O)c(C=NCc2cccnc2)c(=O)[nH]c1=S	none
CCCCn1c(O)c(C(C)=NCCc2c[nH]c3ccccc23)c(=O)[nH]c1=O	eIF4H FP inh 84, PABP polyA inh 66
CCC1(c2ccccc2)C(=O)NC(=S)NC1=O	none (no result: eIF4H FP inh, ZTA counter, HCV NS3 hel inh, EBNA-1 inhibitor, PABP polyA inh)
CCOS(C)(=O)=O	none (no result: eIF4H FP inh, HCV NS3 hel inh, EBNA-1 inhibitor, PABP polyA inh)
COCCNC(=O)c1c(NC(=O)c2ccc(Br)o2)n(Cc2ccccc2)c2nc3ccccc3nc12	none
